Measurements from ChEMBL document CHEMBL4480426, “Novel multi-target directed ligands based on annelated xanthine scaffold with aromatic substituents acting on adenosine receptor and monoamine oxidase B. Synthesis, in vitro and in silico studies” (Bioorg Med Chem, 2019).

How the values were obtained:
Adenosine receptor A2a = Adenosine receptor A2a (Homo sapiens, UniProt P29274); assay: Displacement of [3H]MSX2 from recombinant human adenosine A2a receptor expressed in HEK293 cells; format: cell-based
[1] = biological target: T1, Amine oxidase [flavin-containing] A (Homo sapiens, UniProt P21397); assay: Inhibition of recombinant human MAOA expressed in baculovirus infected BTI insect cells using p-tyramine as substrate preincubated for 30 mins followed by substrate addition and measured over 45 mins by horseradish peroxidase-Amplex Red-coupled fluorometric assay
T1 sequence (P21397 whole entry): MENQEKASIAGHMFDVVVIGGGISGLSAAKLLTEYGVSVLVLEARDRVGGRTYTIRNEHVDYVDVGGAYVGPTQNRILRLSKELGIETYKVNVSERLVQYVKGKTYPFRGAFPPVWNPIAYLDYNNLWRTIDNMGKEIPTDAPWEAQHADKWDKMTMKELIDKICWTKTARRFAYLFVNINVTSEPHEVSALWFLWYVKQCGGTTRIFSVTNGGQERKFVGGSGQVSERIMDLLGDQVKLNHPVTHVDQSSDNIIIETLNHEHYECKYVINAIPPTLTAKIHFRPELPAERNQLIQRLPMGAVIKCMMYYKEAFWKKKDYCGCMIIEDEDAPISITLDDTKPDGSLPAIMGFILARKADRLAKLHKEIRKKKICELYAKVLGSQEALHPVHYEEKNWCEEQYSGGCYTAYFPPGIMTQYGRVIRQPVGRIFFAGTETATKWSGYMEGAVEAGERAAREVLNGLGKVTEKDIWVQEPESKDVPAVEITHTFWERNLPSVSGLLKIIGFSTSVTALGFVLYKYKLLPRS
Method in brief: (§1)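 Human recombinant MAO-A or MAO-B enzyme. Activity detected fluorometrically with the Amplex Red monoamine oxidase assay.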

[2] = biological target: T1, Amine oxidase [flavin-containing] A; assay: Inhibition of recombinant human MAOA expressed in baculovirus infected BTI insect cells at 1 to 100 uM using p-tyramine as substrate preincubated for 30 mins followed by substrate addition and measured over 45 mins by horseradish peroxidase-Amplex Red-coupled fluorometric assay relative to control; settings: 0.75 h; method in brief: as §1
Adenosine receptor A2b = biological target: T2, Adenosine receptor A2b (Homo sapiens, UniProt P29275); assay: Displacement of [3H]PSB603 from recombinant human adenosine A2b receptor expressed in HEK293 cells; format: cell-based
T2 sequence (P29275 whole entry): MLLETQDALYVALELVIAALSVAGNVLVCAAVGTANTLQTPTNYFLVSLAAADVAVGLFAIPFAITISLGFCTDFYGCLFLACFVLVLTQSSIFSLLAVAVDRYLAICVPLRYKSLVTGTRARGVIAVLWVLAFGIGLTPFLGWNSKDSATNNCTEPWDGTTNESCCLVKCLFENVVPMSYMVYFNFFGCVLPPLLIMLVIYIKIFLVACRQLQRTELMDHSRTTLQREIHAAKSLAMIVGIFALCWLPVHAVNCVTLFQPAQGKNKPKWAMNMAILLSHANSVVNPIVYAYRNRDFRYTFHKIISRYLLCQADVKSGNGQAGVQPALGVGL

[3] = biological target: T3, Adenosine receptor A1 (Homo sapiens) (UniProt P30542); assay: Displacement of [3H]CCPA from recombinant human adenosine A1 receptor expressed in CHO cells at 1 uM relative to control; format: cell-based
T3 sequence (whole entry): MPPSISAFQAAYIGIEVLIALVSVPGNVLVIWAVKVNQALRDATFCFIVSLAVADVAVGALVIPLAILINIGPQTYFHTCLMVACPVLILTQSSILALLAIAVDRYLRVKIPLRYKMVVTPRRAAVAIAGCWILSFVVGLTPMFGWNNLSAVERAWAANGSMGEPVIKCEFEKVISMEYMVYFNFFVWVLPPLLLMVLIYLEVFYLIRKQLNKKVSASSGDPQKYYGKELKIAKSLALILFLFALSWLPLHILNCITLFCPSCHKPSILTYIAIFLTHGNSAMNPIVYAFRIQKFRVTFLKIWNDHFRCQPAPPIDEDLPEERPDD
Method in brief: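 Purchased membranes of CHO cells expressing human A1 ([3H]CCPA) or human A3 ([3H]PSB-11). A single high compound concentration is screened first; for potent compounds, full inhibition curves spanning 3 orders of magnitude. At least three independent experiments.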

Brain = assay: Antioxidant activity in rat brain homogenate assessed as inhibition of FeCl2/ascorbic acid-induced lipid peroxidation by measuring reduction in TBARS level at 1000 uM preincubated for 5 mins followed by FeCl2/ascorbic acid addition and measured after 30 mins relative to control; format: functional, tissue-based; design: scale not given: the % may be the effect or the level left
Method in brief: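 Rat brain homogenate in 0.9% saline, 10 mg tissue/ml, preincubated 5 min at 37 °C with compound or vehicle. Peroxidation started with 0.5 mM FeCl2 plus 2 mM ascorbic acid (added-solution concentrations). After 30 min, stopped with 0.2% BHT. Thiobarbituric acid reagent added, heated 15 min in boiling water, TBARS extracted into n-butanol and read at 532 nm. Carvedilol as reference.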

[4] = biological target: T4, Amine oxidase [flavin-containing] B (Homo sapiens, UniProt P27338); assay: Inhibition of recombinant human MAOB expressed in baculovirus infected BTI insect cells using p-tyramine as substrate preincubated for 30 mins followed by substrate addition and measured over 45 mins by horseradish peroxidase-Amplex Red-coupled fluorometric assay; method in brief: as §1
T4 sequence (P27338 whole entry): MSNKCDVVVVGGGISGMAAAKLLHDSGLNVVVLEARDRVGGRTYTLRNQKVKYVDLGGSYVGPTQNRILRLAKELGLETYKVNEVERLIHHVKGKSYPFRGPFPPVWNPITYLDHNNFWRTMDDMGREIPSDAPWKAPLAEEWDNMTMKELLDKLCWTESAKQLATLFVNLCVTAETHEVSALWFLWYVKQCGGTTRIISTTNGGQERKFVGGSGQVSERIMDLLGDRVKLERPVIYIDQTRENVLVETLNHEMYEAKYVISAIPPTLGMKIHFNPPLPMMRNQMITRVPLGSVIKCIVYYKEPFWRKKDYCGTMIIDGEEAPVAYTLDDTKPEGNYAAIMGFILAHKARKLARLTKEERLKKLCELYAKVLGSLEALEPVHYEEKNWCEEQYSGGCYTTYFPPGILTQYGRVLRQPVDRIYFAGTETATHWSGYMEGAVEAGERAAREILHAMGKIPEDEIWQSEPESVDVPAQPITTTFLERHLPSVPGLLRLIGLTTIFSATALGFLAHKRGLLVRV

[5] = biological target: T5, Adenosine receptor A2b (Homo sapiens) (UniProt P29275); assay: Displacement of [3H]PSB603 from recombinant human adenosine A2b receptor expressed in HEK293 cells at 1 uM relative to control; format: cell-based
T5 sequence (whole entry): T2 sequence (P29275 whole entry)
Method in brief: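 Purchased membranes of HEK cells expressing human A2A ([3H]MSX-2) or human A2B ([3H]PSB-603). A single high compound concentration is screened first; for potent compounds, full inhibition curves spanning 3 orders of magnitude. At least three independent experiments.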

Sequence of Adenosine receptor A2a (P29274 whole entry): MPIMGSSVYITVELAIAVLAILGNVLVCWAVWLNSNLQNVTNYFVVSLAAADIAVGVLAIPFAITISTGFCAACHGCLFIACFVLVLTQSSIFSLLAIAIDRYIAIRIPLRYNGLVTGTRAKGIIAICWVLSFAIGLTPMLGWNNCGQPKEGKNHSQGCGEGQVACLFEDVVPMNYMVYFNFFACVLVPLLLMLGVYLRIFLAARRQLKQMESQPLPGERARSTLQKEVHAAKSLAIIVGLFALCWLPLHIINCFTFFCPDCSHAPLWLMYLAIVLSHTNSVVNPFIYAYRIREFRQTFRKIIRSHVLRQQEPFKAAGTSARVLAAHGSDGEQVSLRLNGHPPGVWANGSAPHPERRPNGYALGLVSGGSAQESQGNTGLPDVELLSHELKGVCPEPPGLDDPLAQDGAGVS

## Cn1c(=O)c2c(nc3n2CCCCN3Cc2ccc(Cl)c(Cl)c2)n(C)c1=O
Adenosine receptor A2a
  Ki: > 1000 nM
[1]
  IC50: > 1000 nM
[2]
  inhibition (INH): 5%
Adenosine receptor A2b
  Ki: > 1000 nM
[3]
  inhibition: 21%
Brain
  Activity: 16.6%
[4]
  IC50: 83 nM
[5]
  inhibition: 40%
